Test results: ChEMBL document CHEMBL1124663, “Design, synthesis, antineoplastic activity, and chemical properties of bis(carbamate) derivatives of 4,5-bis(hydroxymethyl)imidazole” (J Med Chem, 1989)

How the values were obtained:
[1] = system: Mus musculus; test: Body Weight Difference (BWD) of test animals administered with 400 mg/kg compound is determined on day 5 for P388 tumor cells; assay type: functional
In short: (§1)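 P388 leukaemia: about 10^6 cells in ascitic fluid inoculated ip on day 0 (CD2F1 mice). Compound given ip in normal saline as a freshly prepared solution or suspension, once daily on days 1–5. Treated-minus-control body weight difference in g, taken as day 5 minus day 1 weight. Groups of six.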

[2] = system: Mus musculus; test: Body Weight Difference (BWD) of test animals administered with 100 mg/kg compound is determined on day 5 for P388 tumor cells; assay type: functional; in short: as §1
[3] = system: Mus musculus; test: Body Weight Difference (BWD) of test animals administered with 200 mg/kg compound is determined on day 5 for P388 tumor cells; assay type: functional; in short: as §1
[4] = system: Mus musculus; test: Toxicity day evaluation was carried out on day 5 for animal dosed with 400 mg/kg compound; 4/5; assay type: organism-based; set-up: dose 400 mg/kg; details: in vivo
[5] = system: Mus musculus; test: Body Weight Difference (BWD) of test animals administered with 50 mg/kg compound is determined on day 5 for P388 tumor cells; assay type: functional; in short: as §1
[6] = system: Mus musculus; test: Ability of 100 mg/kg of compound to kill tumor cells in mice is expressed as the log of the tumor cell population at the onset of treatment minus the log of the tumor cell population at the end of treatment; assay type: functional
[7] = system: Mus musculus; test: Toxicity day evaluation was carried out on day 5 for animal dosed with 100 mg/kg compound; 5/5; assay type: organism-based; set-up: dose 100 mg/kg; details: in vivo
[8] = system: Mus musculus; test: Ability of 50 mg/kg of compound to kill tumor cells in mice is expressed as the log of the tumor cell population at the onset of treatment minus the log of the tumor cell population at the end of treatment; assay type: functional
[9] = system: Mus musculus; test: Toxicity day evaluation was carried out on day 5 for animal dosed with 200 mg/kg compound; 5/5; assay type: organism-based; set-up: dose 200 mg/kg; details: in vivo
[10] = system: Mus musculus; test: Toxicity day evaluation was carried out on day 5 for animal dosed with 50 mg/kg compound; 5/5; assay type: organism-based; set-up: dose 50 mg/kg; details: in vivo
[11] = system: Mus musculus; test: Body Weight Difference (BWD) of test animals with P388 administered with 200 mg/kg compound is determined; assay type: functional; in short: as §1
[12] = system: Mus musculus; test: The percent of the median survival time of test mice compared to control mice is determined for mice administered with 12.5 mg/kg compound.; assay type: functional
[13] = system: Mus musculus; test: Body Weight Difference (BWD) of test animals with P388 administered with 25 mg/kg compound is determined; assay type: functional; in short: as §1
[14] = system: Mus musculus; test: Body Weight Difference (BWD) of test animals with P388 administered with 12.5 mg/kg compound is determined; assay type: functional; in short: as §1
[15] = system: Mus musculus; test: Toxicity day evaluation was carried out on day 5 for animal dosed with 200 mg/kg compound. Number of animals in initial test groups were 5; assay type: organism-based; set-up: dose 200 mg/kg; details: in vivo
[16] = system: Mus musculus; test: Toxicity day evaluation was carried out on day 5 for animal dosed with 25 mg/kg compound. Number of animals in initial test groups were 5; assay type: organism-based; set-up: dose 25 mg/kg; details: in vivo
[17] = system: Mus musculus; test: Toxicity day evaluation was carried out on day 5 for animal dosed with 12.5 mg/kg compound. Number of animals in initial test groups were 5; assay type: organism-based; set-up: dose 12.5 mg/kg; details: in vivo
[18] = system: Mus musculus; test: Toxicity day evaluation was carried out on day 5 for animal dosed with 50 mg/kg compound. Number of animals in initial test groups were 5; assay type: organism-based; set-up: dose 50 mg/kg; details: in vivo
[19] = system: Mus musculus; test: Body Weight Difference (BWD) of test animals with P388 administered with 100 mg/kg compound is determined; assay type: functional; in short: as §1
[20] = system: Mus musculus; test: Body Weight Difference (BWD) of test animals with P388 administered with 50 mg/kg compound is determined; assay type: functional; in short: as §1
[21] = system: Mus musculus; test: Toxicity day evaluation was carried out on day 5 for animal dosed with 100 mg/kg compound. Number of animals in initial test groups were 5; assay type: organism-based; set-up: dose 100 mg/kg; details: in vivo
[22] = system: Mus musculus; test: The percent of the median survival time of test mice compared to control mice is determined for mice administered with 12.5 mg/kg compound; assay type: functional
[23] = system: Mus musculus; test: Toxicity day evaluation was carried out on day 5 for animal dosed with 25 mg/kg compound; 5/5; assay type: organism-based; set-up: dose 25 mg/kg; details: in vivo
[24] = system: Mus musculus; test: The percent of the median survival time of test mice compared to control mice is determined for mice administered with 200 mg/kg compound; assay type: functional
[25] = system: Mus musculus; test: Toxicity day evaluation was carried out on day 5 for animal dosed with 12.5 mg/kg compound; 5/5; assay type: organism-based; set-up: dose 12.5 mg/kg; details: in vivo
[26] = system: Mus musculus; test: The percent of the median survival time of test mice compared to control mice is determined for mice administered with 25 mg/kg compound; assay type: functional
[27] = system: Mus musculus; test: Toxicity day evaluation was carried out on day 5 for animal dosed with 400 mg/kg compound. Number of animals in initial test groups were 6; assay type: organism-based; set-up: dose 400 mg/kg; details: in vivo
[28] = system: Mus musculus; test: Toxicity day evaluation was carried out on day 5 for animal dosed with 200 mg/kg compound. Number of animals in initial test groups were 6; assay type: organism-based; set-up: dose 200 mg/kg; details: in vivo
[29] = system: Mus musculus; test: Ability of 25 mg/kg of compound to kill P388 tumor cells in mice is expressed as the log of the tumor cell population at the onset of treatment minus the log of the tumor cell population at the end of treatment.; assay type: functional
In short: (§2)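 P388 leukemia, 10^6 cells implanted ip on day 0. Drug given ip daily on days 1-5 as a saline suspension freshly prepared before injection. Log cell kill is computed from survival, with % T/C taken as median survival time of treated versus control mice.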

[30] = system: Mus musculus; test: Body Weight Difference (BWD) of test animals administered with 100 mg/kg compound is determined; assay type: functional
[31] = system: Mus musculus; test: Toxicity day evaluation was carried out on day 5 for animal dosed with 25 mg/kg compound. Number of animals in initial test groups were 6; assay type: organism-based; set-up: dose 25 mg/kg; details: in vivo
[32] = system: Mus musculus; test: Toxicity day evaluation was carried out on day 5 for animal dosed with 50 mg/kg compound. Number of animals in initial test groups were 6; assay type: organism-based; set-up: dose 50 mg/kg; details: in vivo
[33] = system: Mus musculus; test: Ability of 50 mg/kg of compound to kill P388 tumor cells in mice is expressed as the log of the tumor cell population at the onset of treatment minus the log of the tumor cell population at the end of treatment.; assay type: functional; in short: as §2
[34] = system: Mus musculus; test: Body Weight Difference (BWD) of test animals with P388 administered with 400 mg/kg compound is determined; assay type: functional; in short: as §1
[35] = system: Mus musculus; test: The percent of the median survival time of test mice compared to control mice is determined for mice administered with 25 mg/kg compound.; assay type: functional
[36] = system: Mus musculus; test: Toxicity day evaluation was carried out on day 5 for animal dosed with 100 mg/kg compound. Number of animals in initial test groups were 6; assay type: organism-based; set-up: dose 100 mg/kg; details: in vivo
[37] = system: Mus musculus; test: Toxicity day evaluation was carried out on day 5 for animal dosed with 200 mg/kg compound; 5/6; assay type: organism-based; set-up: dose 200 mg/kg; details: in vivo
[38] = system: Mus musculus; test: The percent of the median survival time of test mice compared to control mice is determined for mice administered with 400 mg/kg compound; assay type: functional
[39] = system: Mus musculus; test: Toxicity day evaluation was carried out on day 5 for animal dosed with 25 mg/kg compound; 6/6; assay type: organism-based; set-up: dose 25 mg/kg; details: in vivo
[40] = system: Mus musculus; test: The percent of the median survival time of test mice compared to control mice is determined for mice administered with 100 mg/kg compound; assay type: functional
[41] = system: Mus musculus; test: The percent of the median survival time of test mice compared to control mice is determined for mice administered with 50 mg/kg compound; assay type: functional
[42] = system: Mus musculus; test: Toxicity day evaluation was carried out on day 5 for animal dosed with 400 mg/kg compound; 6/6; assay type: organism-based; set-up: dose 400 mg/kg; details: in vivo
[43] = system: Mus musculus; test: Body Weight Difference (BWD) of test animals administered with 25 mg/kg compound is determined on day 5 for P388 tumor cells; assay type: functional; in short: as §1
[44] = system: Mus musculus; test: Toxicity day evaluation was carried out on day 5 for animal dosed with 100 mg/kg compound; 6/6; assay type: organism-based; set-up: dose 100 mg/kg; details: in vivo
[45] = system: Mus musculus; test: Toxicity day evaluation was carried out on day 5 for animal dosed with 50 mg/kg compound; 6/6; assay type: organism-based; set-up: dose 50 mg/kg; details: in vivo
[46] = system: Mus musculus; test: Ability of 200 mg/kg of compound to kill tumor cells in mice is expressed as the log of the tumor cell population at the onset of treatment minus the log of the tumor cell population at the end of treatment; assay type: functional
[47] = system: Mus musculus; test: Toxicity day evaluation was carried out on day 5 for animal dosed with 12.5 mg/kg compound; 6/6; assay type: organism-based; set-up: dose 12.5 mg/kg; details: in vivo
[48] = system: Mus musculus; test: Ability of 25 mg/kg of compound to kill tumor cells in mice is expressed as the log of the tumor cell population at the onset of treatment minus the log of the tumor cell population at the end of treatment; assay type: functional
[49] = system: Mus musculus; test: Body Weight Difference (BWD) of test animals administered with 12.5 mg/kg compound is determined on day 5 for P388 tumor cells; assay type: functional; in short: as §1

SMILES: CNC(=O)OCc1nc(SC)n(-c2ccccc2)c1COC(=O)NC
- BWD [1]: -5.2 g
- BWD [2]: -1.6 g
- BWD [3]: -3 g
- Survivors / animals tested [4]: 4
- BWD [5]: -1.4 g
- KE [6]: 0.17
- Survivors / animals tested [7]: 5
- KE [8]: 0.6
- Survivors / animals tested [9]: 5
- Survivors / animals tested [10]: 5

SMILES: CNC(=O)OCc1nc(-c2ccccc2)n(C)c1COC(=O)NC
- BWD [11]: -2.2 g
- T/C [12]: 98%
- BWD [13]: 0 g
- BWD [14]: -0.2 g
- Survivors / animals tested [15]: 5
- Survivors / animals tested [16]: 5
- Survivors / animals tested [17]: 5
- Survivors / animals tested [18]: 5
- BWD [19]: -1 g
- BWD [20]: -0.8 g
- Survivors / animals tested [21]: 5

SMILES: CNC(=O)OCc1ncn(-c2ccccc2)c1COC(=O)NC
- BWD [11]: -1.2 g
- BWD [13]: 0.2 g
- T/C [22]: 99%
- BWD [14]: -0.4 g
- Survivors / animals tested [7]: 5
- Survivors / animals tested [23]: 5
- T/C [24]: 99%
- Survivors / animals tested [25]: 5
- T/C [26]: 95%
- BWD [19]: -0.4 g
- Survivors / animals tested [9]: 5
- Survivors / animals tested [10]: 5
- BWD [20]: -0.8 g

SMILES: COc1nc(COC(=O)NC(C)C)c(COC(=O)NC(C)C)n1C
- BWD [11]: -2.6 g
- Survivors / animals tested [27]: 6
- Survivors / animals tested [28]: 6
- BWD [13]: -0.1 g
- KE [29]: -0.6
- BWD [30]: -2.1 g
- Survivors / animals tested [31]: 6
- Survivors / animals tested [32]: 6
- KE [33]: 0.54
- BWD [34]: -4.2 g
- T/C [35]: 130%
- BWD [20]: -1 g
- Survivors / animals tested [36]: 6

SMILES: CSc1nc(COC(=O)NC(C)C)c(COC(=O)NC(C)C)n1-c1ccccc1
- Survivors / animals tested [37]: 5
- T/C [38]: 100%
- BWD [1]: -4.8 g
- BWD [2]: -2 g
- Survivors / animals tested [39]: 6
- T/C [40]: 97%
- BWD [3]: -2.8 g
- BWD [5]: 0.3 g
- T/C [41]: 95%
- Survivors / animals tested [42]: 6
- BWD [43]: 0.6 g
- T/C [24]: 90%
- Survivors / animals tested [44]: 6
- Survivors / animals tested [45]: 6
- KE [46]: -1.64
- Survivors / animals tested [47]: 6
- KE [48]: -1.55
- BWD [49]: -0.2 g
